From ChEMBL document CHEMBL1828598, “Discovery of gemfibrozil analogues that activate PPARα and enhance the expression of gene CPT1A involved in fatty acids catabolism” (Eur J Med Chem, 2011)
Activity calls are given as the source filed them. No cut-off for these calls is given here.

Experiments:
[1] = molecular target: T1, Peroxisome proliferator-activated receptor alpha (Homo sapiens, UniProt Q07869); assay: Agonist activity at Gal4-fused PPARalpha expressed in HEK293 cells after 18 hrs by dual luciferase reporter gene assay; type: functional, cell-based
T1 sequence (Q07869 whole entry): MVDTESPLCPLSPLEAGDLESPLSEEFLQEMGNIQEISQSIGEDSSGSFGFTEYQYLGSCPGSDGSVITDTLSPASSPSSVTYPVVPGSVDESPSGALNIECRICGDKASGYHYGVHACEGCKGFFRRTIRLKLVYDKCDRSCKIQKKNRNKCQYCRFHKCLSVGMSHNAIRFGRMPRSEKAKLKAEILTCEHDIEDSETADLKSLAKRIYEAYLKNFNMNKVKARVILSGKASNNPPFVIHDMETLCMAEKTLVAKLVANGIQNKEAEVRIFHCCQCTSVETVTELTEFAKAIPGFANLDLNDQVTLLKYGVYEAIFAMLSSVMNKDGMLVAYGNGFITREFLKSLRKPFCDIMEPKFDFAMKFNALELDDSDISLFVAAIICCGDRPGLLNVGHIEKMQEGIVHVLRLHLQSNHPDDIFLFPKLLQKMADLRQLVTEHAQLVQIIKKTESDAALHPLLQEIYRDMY
In short: (§1)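 HEK293 cells were grown in DMEM with 10% FCS, penicillin/streptomycin, sodium pyruvate and nonessential amino acids at 37 °C, 5% CO2. The next day they were transfected in serum-free medium by calcium phosphate with GAL4-PPARα LBD (30 ng), firefly luciferase reporter (50 ng), renilla normalization vector (20 ng) and carrier DNA. Ligands were added 8 h later for 18 h. Efficacy is given as % of maximal gemfibrozil fold induction, from at least three separate experiments.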

[2] = molecular target: T2, Peroxisome proliferator-activated receptor alpha (Homo sapiens) (UniProt Q07869); assay: Agonist activity at Gal4-fused PPARalpha expressed in HEK293 cells after 18 hrs by dual luciferase reporter gene assay relative to gemfibrozil; type: functional, cell-based; in short: as §1
T2 sequence (whole entry): T1 sequence (Q07869 whole entry)

[3] = test system: HEK293; assay: Selectivity ratio of EC50 for Gal4-fused PPARalpha expressed in HEK293 cells to EC50 for Gal4-fused PPARgamma expressed in HEK293 cells; type: cell-based
[4] = molecular target: T2, Peroxisome proliferator-activated receptor alpha (Homo sapiens); assay: Agonist activity at PPARalpha in human HepG2 cells assessed as upregulation of CPT1a mRNA expression at 0.1 to 100 uM after 24 hrs by quantitative RT-PCR analysis; type: functional, cell-based
In short: (§2)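 HepG2 cells were kept in DMEM with 10% FCS and 1% penicillin/streptomycin and seeded at 5 × 10⁵ cells/well the day before. They were treated 24 h with ligands in DMSO diluted in growth medium, and vehicle-only cells served as controls. Total RNA was taken with TRIzol and DNase-treated. CPT1A mRNA was measured by RT-qPCR against cyclophilin and normalized to vehicle-treated cells. Data are mean ± SEM of four independent determinations run in duplicate.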

[5] = molecular target: T2, Peroxisome proliferator-activated receptor alpha (Homo sapiens); assay: Agonist activity at PPARalpha in human HepG2 cells assessed as upregulation of CPT1a mRNA expression after 24 hrs by quantitative RT-PCR analysis; type: functional, cell-based; in short: as §2
[6] = molecular target: T2, Peroxisome proliferator-activated receptor alpha (Homo sapiens); assay: Agonist activity at PPARalpha in human HepG2 cells assessed as upregulation of CPT1a mRNA expression at 10 uM after 24 hrs by quantitative RT-PCR analysis relative to gemfibrozil; type: functional, cell-based; in short: as §2
[7] = molecular target: T2, Peroxisome proliferator-activated receptor alpha (Homo sapiens); assay: Agonist activity at PPARalpha in human HepG2 cells assessed as upregulation of CPT1a mRNA expression at 100 uM after 24 hrs by quantitative RT-PCR analysis relative to gemfibrozil; type: functional, cell-based; in short: as §2

Compound: CC(=O)c1ccc(OCCCC(C)(C)C(=O)O)cc1
- EC50 ([1]; hek293): Not Active

Compound: CC(C)(CCCOc1ccc(C(=O)c2ccccc2)cc1)C(=O)O
- EC50 ([1]; read-out: EC50): 9.3 µM
- Efficacy [2]: 82%
- Ratio EC50 [3]: 0.9

Compound: O=C(O)CCCCOc1ccc(/C=C/c2ccccc2)cc1
- EC50 ([1]; read-out: EC50): 18.8 µM
- Efficacy [2]: 206%
- Ratio EC50 [3]: 1.1

Compound: O=C(O)CCCCOc1ccc(Oc2ccccc2)cc1
- EC50 ([1]; hek293): Not Active

Compound: CC(C)(CCCOc1ccc(Oc2ccccc2)cc1)C(=O)O
- EC50 ([1]; read-out: EC50): 9.1 µM
- Efficacy [2]: 118%
- Ratio EC50 [3]: 1.4

Compound: C=CCc1ccc(OCCCCC(=O)O)c(OC)c1
- EC50 ([1]; read-out: EC50): 11.3 µM
- Efficacy [2]: 94%
- Ratio EC50 [3]: 0.8
- Activity [4]: inactive

Compound: O=C(O)CCCCOc1ccc(/N=N/c2ccccc2)cc1
- EC50 ([1]; hek293): Not Active

Compound: CC(C)(CCCOc1ccc(/N=N/c2ccccc2)cc1)C(=O)O
- EC50 ([1]; read-out: EC50): 43.7 µM
- Efficacy [2]: 76%
- Ratio EC50 [3]: 0.8

Compound: O=C(O)CCCCOc1ccc(C(=O)/C=C/c2ccccc2)cc1
- EC50 ([1]; read-out: EC50): 109 µM
- Efficacy [2]: 235%
- Ratio EC50 [3]: 3

Compound: Cc1ccc(C)c(OCCCC(C)(C)C(=O)O)c1 [GEMFIBROZIL]
- EC50 ([1]; read-out: EC50): 59 µM
- Ratio EC50 [3]: 0.7
- Activity [4]: Active

Compound: C=CCc1ccc(OCCCC(C)(C)C(=O)O)c(OC)c1
- EC50 ([1]; read-out: EC50): 6.6 µM
- Efficacy [2]: 117%
- Ratio EC50 [3]: 1
- Activity [4]: inactive

Compound: O=C(O)CCCCOc1ccc(NC(=O)Nc2ccccc2)cc1
- EC50 ([1]; read-out: EC50): 9.3 µM
- Efficacy [2]: 106%
- Ratio EC50 [3]: 1.3
- Activity [4]: inactive

Compound: CC(C)(CCCOc1ccc(/C=C/c2ccccc2)cc1)C(=O)O
- EC50 ([1]; read-out: EC50): 1 µM
- Efficacy [2]: 223%
- Ratio EC50 [3]: 1.4
- Activity [5]: Dose-dependent effect
- fold change (FC) [6]: 2
- fold change (FC) [7]: 6

Compound: O=C(O)CCCCOc1ccc(C(=O)c2ccccc2)cc1
- EC50 ([1]; read-out: EC50): 27.1 µM
- Efficacy [2]: 123%
- Ratio EC50 [3]: 1

Compound: CC(C)(CCCOc1ccc(C(=O)/C=C/c2ccccc2)cc1)C(=O)O
- EC50 ([1]; read-out: EC50): 61.5 µM
- Efficacy [2]: 165%
- Ratio EC50 [3]: 2.1

Compound: CC(=O)c1ccc(OCCCCC(=O)O)cc1
- EC50 ([1]; hek293): Not Active
